Data from ChEMBL document CHEMBL1139546, “Radiosynthesis and evaluation of [11C]-(+)-4-propyl-3,4,4a,5,6,10b-hexahydro-2H-naphtho[1,2-b][1,4]oxazin-9-ol as a potential radiotracer for in vivo imaging of the dopamine D2 high-affinity state with positron emission tomography” (2005).

Tests used:
Rattus norvegicus [1] = assay: Effect on compound specific binding to rat brain upon pre-treatment with 2 mg/kg reserpine; assay type: functional
Summary of the method: (§1)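 Male Sprague-Dawley rats, four groups of five: reserpine (2 mg/kg sc) 24 h before tracer then AMPT (250 mg/kg ip) 1 h before; reserpine then saline; saline then AMPT; saline twice as controls. Tracer given iv via tail vein. Killed 60 min post-injection. Striatal and cerebellar %ID/g counted. Specific binding ratio = (striatum − cerebellum)/cerebellum.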

Rattus norvegicus [2] = assay: Effect on compound specific binding to rat brain upon pre-treatment with 2 mg/kg reserpine and 250 mg/kg AMPT; assay type: functional; summary of the method: as §1
Rattus norvegicus [3] = assay: Effect on compound specific binding to dopamine release in rat brain upon pre-treatment with 1 mg/kg amphetamine; assay type: functional
Summary of the method: (§2)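 Male Sprague-Dawley rats (230-280 g), groups of 4-5, given the challenge agent in saline (1 mL/kg, iv unless otherwise stated) 25-30 min before tail-vein [11C] tracer, 25-30 MBq (1-2 nmol) in buffered saline. A saline control group was run each time. Killed 60 min post-injection. Striatum and cerebellum counted by gamma counter. Specific binding = (%ID/g striatum − %ID/g cerebellum)/%ID/g cerebellum.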

Rattus norvegicus [4] = assay: Effect on compound specific binding to dopamine release in rat brain upon pre-treatment with 2 mg/kg amphetamine; assay type: functional; summary of the method: as §2
Rattus norvegicus [5] = assay: Effect on compound specific binding to dopamine release in rat brain upon pre-treatment with 4 mg/kg amphetamine; assay type: functional; summary of the method: as §2
Rattus norvegicus [6] = assay: Effect on compound specific binding to dopamine release in rat brain upon pre-treatment with 0.1 mg/kg amphetamine; assay type: functional; summary of the method: as §2
Rattus norvegicus [7] = assay: Effect on compound specific binding to dopamine release in rat brain upon pre-treatment with 0.5 mg/kg amphetamine; assay type: functional; summary of the method: as §2
Rattus norvegicus [8] = assay: Effect on compound specific binding to dopamine release in rat brain upon pre-treatment with 0.25 mg/kg amphetamine; assay type: functional; summary of the method: as §2
[9] = Percent change in rat brain dopamine D2/sigma receptor binding after in rat brain after 1 mg/kg haloperidol treatment; assay type: functional; summary of the method: as §2
[10] = Percent change in rat brain dopamine D2/sigma receptor binding after in rat brain after 0.2 mg/kg haloperidol treatment; assay type: functional; summary of the method: as §2
[11] = target: D(1A) dopamine receptor (Rattus norvegicus) (UniProt P18901); details: Brain, at 1 mg/kg
Sequence of D(1A) dopamine receptor (Rattus norvegicus) (P18901 whole entry): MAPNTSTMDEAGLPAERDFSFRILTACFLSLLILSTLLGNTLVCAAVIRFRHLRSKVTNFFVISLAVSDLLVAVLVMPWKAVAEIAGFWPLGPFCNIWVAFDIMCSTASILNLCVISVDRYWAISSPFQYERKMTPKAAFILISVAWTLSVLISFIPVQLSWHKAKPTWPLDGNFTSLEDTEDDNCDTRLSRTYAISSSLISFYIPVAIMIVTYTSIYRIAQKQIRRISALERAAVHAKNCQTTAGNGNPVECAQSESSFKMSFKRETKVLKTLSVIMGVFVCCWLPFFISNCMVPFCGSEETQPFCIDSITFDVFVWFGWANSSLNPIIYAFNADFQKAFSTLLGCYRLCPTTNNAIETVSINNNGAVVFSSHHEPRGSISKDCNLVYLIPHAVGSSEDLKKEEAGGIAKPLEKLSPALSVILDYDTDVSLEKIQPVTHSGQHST

[12] = target: Sodium-dependent dopamine transporter (Rattus norvegicus) (UniProt P23977); details: Brain, at 1 mg/kg
Sequence of Sodium-dependent dopamine transporter (Rattus norvegicus) (P23977 whole entry): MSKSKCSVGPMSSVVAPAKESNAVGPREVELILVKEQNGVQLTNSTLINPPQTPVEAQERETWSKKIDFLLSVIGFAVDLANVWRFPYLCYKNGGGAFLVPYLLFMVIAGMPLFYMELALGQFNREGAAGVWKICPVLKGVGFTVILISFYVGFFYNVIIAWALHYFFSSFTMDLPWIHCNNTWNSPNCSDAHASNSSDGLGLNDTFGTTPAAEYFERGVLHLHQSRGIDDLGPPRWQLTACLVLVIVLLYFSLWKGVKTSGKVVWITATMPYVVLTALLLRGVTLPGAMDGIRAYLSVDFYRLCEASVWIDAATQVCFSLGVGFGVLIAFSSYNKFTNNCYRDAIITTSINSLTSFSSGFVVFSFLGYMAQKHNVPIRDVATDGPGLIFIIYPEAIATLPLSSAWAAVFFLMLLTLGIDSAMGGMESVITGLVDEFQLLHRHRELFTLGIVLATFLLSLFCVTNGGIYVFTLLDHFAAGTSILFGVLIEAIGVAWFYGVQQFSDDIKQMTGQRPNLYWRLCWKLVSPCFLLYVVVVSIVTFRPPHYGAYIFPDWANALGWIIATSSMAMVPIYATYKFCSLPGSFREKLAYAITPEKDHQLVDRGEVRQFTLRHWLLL

[13] = target: Sodium-dependent dopamine transporter (Rattus norvegicus) (UniProt P23977); details: Brain, at 2 mg/kg
[14] = target: Sodium-dependent dopamine transporter (Rattus norvegicus) (UniProt P23977); details: Brain, at 5 mg/kg
[15] = target: Tyrosine 3-monooxygenase (Rattus norvegicus) (UniProt P04177); details: Brain, at 250 mg/kg
Sequence of Tyrosine 3-monooxygenase (Rattus norvegicus) (P04177 whole entry): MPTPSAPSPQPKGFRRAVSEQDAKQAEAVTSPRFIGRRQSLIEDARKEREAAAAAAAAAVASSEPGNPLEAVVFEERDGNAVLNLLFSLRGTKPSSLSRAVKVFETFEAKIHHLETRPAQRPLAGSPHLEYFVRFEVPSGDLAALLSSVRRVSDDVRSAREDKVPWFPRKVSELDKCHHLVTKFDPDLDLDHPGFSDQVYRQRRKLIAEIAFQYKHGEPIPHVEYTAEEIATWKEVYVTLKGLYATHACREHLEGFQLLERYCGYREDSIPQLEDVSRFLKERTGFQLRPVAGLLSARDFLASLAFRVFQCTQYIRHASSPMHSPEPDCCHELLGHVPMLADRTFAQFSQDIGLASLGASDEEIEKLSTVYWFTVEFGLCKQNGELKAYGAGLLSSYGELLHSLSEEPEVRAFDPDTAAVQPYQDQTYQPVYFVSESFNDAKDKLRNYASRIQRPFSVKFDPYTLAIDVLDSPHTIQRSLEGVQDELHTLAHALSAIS

[16] = target: Sodium-dependent dopamine transporter (Rattus norvegicus) (UniProt P23977); details: Brain, at 10 mg/kg
[17] = target: Sodium-dependent dopamine transporter (Rattus norvegicus) (UniProt P23977); details: Brain, at 0.5 mg/kg
[18] = target: Sigma non-opioid intracellular receptor 1 (Rattus norvegicus) (UniProt Q9R0C9); details: Brain, at 1 mg/kg
Sequence of Sigma non-opioid intracellular receptor 1 (Rattus norvegicus) (Q9R0C9 whole entry): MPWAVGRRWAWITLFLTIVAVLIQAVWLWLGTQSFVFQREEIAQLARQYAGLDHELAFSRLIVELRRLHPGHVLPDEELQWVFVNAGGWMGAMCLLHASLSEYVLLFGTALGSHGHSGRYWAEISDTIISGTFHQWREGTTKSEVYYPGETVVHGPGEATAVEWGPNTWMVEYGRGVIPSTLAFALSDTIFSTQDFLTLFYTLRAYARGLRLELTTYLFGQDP

[19] = target: T1, Alpha-2A adrenergic receptor (Rattus norvegicus) (UniProt P22909); details: Brain, at 2 mg/kg
T1 sequence (whole entry): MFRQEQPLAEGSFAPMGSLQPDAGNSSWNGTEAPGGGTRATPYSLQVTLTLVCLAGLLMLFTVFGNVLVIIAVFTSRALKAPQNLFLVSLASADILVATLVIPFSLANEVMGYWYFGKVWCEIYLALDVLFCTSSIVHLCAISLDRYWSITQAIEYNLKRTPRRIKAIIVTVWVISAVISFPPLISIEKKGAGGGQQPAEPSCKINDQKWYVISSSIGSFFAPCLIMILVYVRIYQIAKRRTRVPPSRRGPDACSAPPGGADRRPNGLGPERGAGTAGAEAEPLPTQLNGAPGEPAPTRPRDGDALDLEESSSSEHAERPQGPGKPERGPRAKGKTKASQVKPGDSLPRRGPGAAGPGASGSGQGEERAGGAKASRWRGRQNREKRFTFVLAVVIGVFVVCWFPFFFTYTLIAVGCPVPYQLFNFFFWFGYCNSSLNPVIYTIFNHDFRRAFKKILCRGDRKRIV

[20] = target: T2, Dopamine receptor D2 and D3 (Rattus norvegicus) (UniProt P19020+P61169); details: Brain, at 1 mg/kg
T2 sequence (P19020 whole entry, looked up): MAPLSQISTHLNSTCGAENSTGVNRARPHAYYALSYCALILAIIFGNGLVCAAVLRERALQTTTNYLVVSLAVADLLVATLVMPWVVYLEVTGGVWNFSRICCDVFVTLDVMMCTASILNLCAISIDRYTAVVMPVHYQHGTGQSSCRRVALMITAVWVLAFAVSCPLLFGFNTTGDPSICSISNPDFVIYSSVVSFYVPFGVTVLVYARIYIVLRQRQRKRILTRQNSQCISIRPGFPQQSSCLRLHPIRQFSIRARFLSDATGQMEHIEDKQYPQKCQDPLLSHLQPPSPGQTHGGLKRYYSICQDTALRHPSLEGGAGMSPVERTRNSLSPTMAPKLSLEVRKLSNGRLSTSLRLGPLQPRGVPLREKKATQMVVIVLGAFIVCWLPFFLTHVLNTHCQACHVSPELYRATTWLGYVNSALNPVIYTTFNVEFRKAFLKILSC
T2 sequence (P61169 whole entry, looked up): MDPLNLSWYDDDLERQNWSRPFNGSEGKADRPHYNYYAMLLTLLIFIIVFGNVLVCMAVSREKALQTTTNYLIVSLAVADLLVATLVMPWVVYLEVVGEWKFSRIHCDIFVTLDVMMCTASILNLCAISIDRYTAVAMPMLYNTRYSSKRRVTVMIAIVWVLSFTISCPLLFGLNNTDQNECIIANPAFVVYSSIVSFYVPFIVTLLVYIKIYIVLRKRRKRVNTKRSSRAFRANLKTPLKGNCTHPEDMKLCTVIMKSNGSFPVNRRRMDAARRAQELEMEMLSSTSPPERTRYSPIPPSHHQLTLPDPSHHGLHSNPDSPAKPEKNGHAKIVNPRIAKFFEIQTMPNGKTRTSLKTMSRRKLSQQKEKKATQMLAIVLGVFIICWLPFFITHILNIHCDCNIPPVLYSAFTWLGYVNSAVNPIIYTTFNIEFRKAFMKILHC

[21] = target: Adrenergic receptor alpha-2 (Rattus norvegicus) (UniProt P22086+P19328+P22909); details: Brain, at 1 mg/kg
Sequence of Adrenergic receptor alpha-2 (Rattus norvegicus) (P19328 whole entry, looked up, one chain of several): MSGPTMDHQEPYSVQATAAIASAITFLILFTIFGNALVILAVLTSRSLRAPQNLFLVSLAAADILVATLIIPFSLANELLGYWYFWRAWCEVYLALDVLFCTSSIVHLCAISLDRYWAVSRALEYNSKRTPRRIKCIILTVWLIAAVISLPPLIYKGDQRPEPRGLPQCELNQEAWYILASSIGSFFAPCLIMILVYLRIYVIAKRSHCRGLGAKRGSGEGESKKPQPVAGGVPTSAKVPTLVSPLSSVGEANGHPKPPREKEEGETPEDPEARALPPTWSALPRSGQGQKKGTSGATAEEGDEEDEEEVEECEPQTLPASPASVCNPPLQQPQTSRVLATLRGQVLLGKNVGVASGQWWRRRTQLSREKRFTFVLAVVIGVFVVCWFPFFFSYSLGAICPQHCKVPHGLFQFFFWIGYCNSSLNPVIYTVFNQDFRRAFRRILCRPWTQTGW
Sequence of Adrenergic receptor alpha-2 (Rattus norvegicus) (P22086 whole entry, looked up, one chain of several): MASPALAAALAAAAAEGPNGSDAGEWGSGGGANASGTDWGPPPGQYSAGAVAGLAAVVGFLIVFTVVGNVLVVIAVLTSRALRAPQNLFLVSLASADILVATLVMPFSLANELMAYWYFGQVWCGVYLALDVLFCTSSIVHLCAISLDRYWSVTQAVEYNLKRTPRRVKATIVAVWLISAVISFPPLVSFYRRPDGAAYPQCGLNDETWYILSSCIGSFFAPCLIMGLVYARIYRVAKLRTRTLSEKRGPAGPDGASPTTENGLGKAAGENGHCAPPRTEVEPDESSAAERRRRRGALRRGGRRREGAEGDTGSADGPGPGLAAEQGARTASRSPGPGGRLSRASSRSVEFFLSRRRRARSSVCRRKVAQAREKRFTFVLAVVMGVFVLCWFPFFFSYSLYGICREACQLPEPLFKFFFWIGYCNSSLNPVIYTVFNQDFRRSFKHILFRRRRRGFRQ

[22] = target: T1, Alpha-2A adrenergic receptor (Rattus norvegicus); details: Brain, at 0.1 mg/kg
[23] = target: T2, Dopamine receptor D2 and D3 (Rattus norvegicus); details: Brain, at 0.2 mg/kg
[24] = target: T2, Dopamine receptor D2 and D3 (Rattus norvegicus); details: Brain, at 0.04 mg/kg
[25] = target: T3, 5-hydroxytryptamine receptor 1A (Rattus norvegicus) (UniProt P19327); details: Brain, at 1 mg/kg
T3 sequence (whole entry): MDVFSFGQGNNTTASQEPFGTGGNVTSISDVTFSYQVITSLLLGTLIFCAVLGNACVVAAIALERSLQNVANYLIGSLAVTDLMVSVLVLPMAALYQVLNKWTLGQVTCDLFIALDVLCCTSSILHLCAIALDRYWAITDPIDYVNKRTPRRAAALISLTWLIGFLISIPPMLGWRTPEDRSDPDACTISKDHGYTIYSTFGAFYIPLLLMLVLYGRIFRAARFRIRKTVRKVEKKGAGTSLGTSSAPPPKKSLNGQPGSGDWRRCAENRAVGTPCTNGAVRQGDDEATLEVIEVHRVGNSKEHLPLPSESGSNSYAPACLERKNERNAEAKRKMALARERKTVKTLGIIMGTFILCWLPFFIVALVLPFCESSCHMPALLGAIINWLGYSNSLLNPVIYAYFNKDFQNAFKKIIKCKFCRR

[26] = target: T2, Dopamine receptor D2 and D3 (Rattus norvegicus); details: Brain, at 0.01 mg/kg

For `CCCN1CCO[C@@H]2c3cc(O)ccc3CC[C@H]21` [NAXAGOLIDE], the Change (Rattus norvegicus [1]) was 30%, the Change (Rattus norvegicus [2]) was 34% and the Change (Rattus norvegicus [3]) was -17%. The Change (Rattus norvegicus [4]) was -30%, the Change (Rattus norvegicus [5]) was -38% and the Change (Rattus norvegicus [6]) was -2%. The Change (Rattus norvegicus [7]) was -19%, the Change (Rattus norvegicus [8]) was -1% and the Change [9] was -95%. For the same compound, the Change [10] was -91%, the Change [11] was 11% and the Change [12] was -42%. For the same compound, the Change [13] was -57%, the Change [14] was -57% and the Change [15] was 31%. It also gave a Change [16] of -73%, a Change [17] of -43% and a Change [18] of 22%. The Change [19] was 13%, the Change [20] was -93% and the Change [21] was 30%. It also gave a Change [22] of 10%, a Change [23] of -80% and a Change [24] of -39%. For the same compound, the Change [25] was -14% and the Change [26] was -22%.
